Values after ≈ are worked out from the molar mass of the structure shown. “Also recorded” adds a separate entry of the source. Blank lines part the entries; values can stand above or below the molecule they belong to.
Legend:
S. aureus NRS107 (MRSA) [1] = assay: MIC, broth microdilution; format: cell-based, Staphylococcus aureus
S. aureus NRS119 (MRSA) [2] = assay: MIC, broth microdilution; format: cell-based, Staphylococcus aureus
S. aureus NRS194 (MRSA) [3] = assay: MIC, broth microdilution; format: cell-based, Staphylococcus aureus
S. aureus USA300 (MRSA) [4] = assay: MIC, broth microdilution; format: cell-based, Staphylococcus aureus
S. aureus USA 400 (MRSA) [5] = assay: MIC, broth microdilution; format: cell-based, Staphylococcus aureus
S. aureus USA500 (MRSA) [6] = assay: MIC, broth microdilution; format: cell-based, Staphylococcus aureus
[7] = system: methicillin-resistant Staphylococcus aureus (MRSA) ATCC 43300; assay: MIC, broth microdilution; format: cell-based; settings: MRSA ATCC 43300
S. aureus NRS1 (VISA) [8] = assay: MIC, broth microdilution; format: cell-based, Staphylococcus aureus
S. aureus NRS19 (VISA) [9] = assay: MIC, broth microdilution; format: cell-based, Staphylococcus aureus
S. aureus NRS37 (VISA) [10] = assay: MIC, broth microdilution; format: cell-based, Staphylococcus aureus
S. aureus VRS1 (VRSA) [11] = assay: MIC, broth microdilution; format: cell-based, Staphylococcus aureus
S. aureus VRS4 (VRSA) [12] = assay: MIC, broth microdilution; format: cell-based, Staphylococcus aureus
S. aureus VRS5 (VRSA) [13] = assay: MIC, broth microdilution; format: cell-based, Staphylococcus aureus
S. aureus NRS107 (MRSA) [14] = assay: MBC, plating onto TSA; format: cell-based, Staphylococcus aureus
S. aureus NRS119 (MRSA) [15] = assay: MBC, plating onto TSA; format: cell-based, Staphylococcus aureus
S. aureus NRS194 (MRSA) [16] = assay: MBC, plating onto TSA; format: cell-based, Staphylococcus aureus
S. aureus USA300 (MRSA) [17] = assay: MBC, plating onto TSA; format: cell-based, Staphylococcus aureus
S. aureus USA 400 (MRSA) [18] = assay: MBC, plating onto TSA; format: cell-based, Staphylococcus aureus
S. aureus USA500 (MRSA) [19] = assay: MBC, plating onto TSA; format: cell-based, Staphylococcus aureus
[20] = system: S. aureus ATCC 43300 (MRSA); assay: MBC, plating onto TSA; format: cell-based, Staphylococcus aureus
S. aureus NRS1 (VISA) [21] = assay: MBC, plating onto TSA; format: cell-based, Staphylococcus aureus
S. aureus NRS19 (VISA) [22] = assay: MBC, plating onto TSA; format: cell-based, Staphylococcus aureus
S. aureus NRS37 (VISA) [23] = assay: MBC, plating onto TSA; format: cell-based, Staphylococcus aureus
S. aureus VRS1 (VRSA) [24] = assay: MBC, plating onto TSA; format: cell-based, Staphylococcus aureus
S. aureus VRS4 (VRSA) [25] = assay: MBC, plating onto TSA; format: cell-based, Staphylococcus aureus
S. aureus VRS5 (VRSA) [26] = assay: MBC, plating onto TSA; format: cell-based, Staphylococcus aureus
[27] = system: human embryonic kidney (HEK293) cell line; assay: In vitro cytotoxicity, MTS assay; settings: 40 μg/mL
MRSA USA300 = assay: Time-kill analysis; format: cell-based, Staphylococcus aureus; settings: MRSA USA300, 3 × MIC, 37 °C
In short: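 Late-log-phase cells diluted to ~1 × 10^8 CFU/mL in MHB and exposed to test compound or vancomycin in triplicate at 37 °C. 20 μL samples taken at 0, 2, 4, 6, 8, 10, 12 and 24 h, serially diluted in PBS, and plated on TSA. Plates incubated 18–20 h at 37 °C, then viable CFU/mL counted. Data given as mean ± standard deviation.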

[28] = Microsomal stability analysis
[29] = Staphylococcus aureus, MRSA|NRS107
[30] = Staphylococcus aureus, MRSA|NRS119
[31] = Staphylococcus aureus, MRSA|NRS194
[32] = Staphylococcus aureus, MRSA|USA300
[33] = Staphylococcus aureus, MRSA|USA400
[34] = Staphylococcus aureus, MRSA|USA500
[35] = Staphylococcus aureus, ATCC43300|MRSA
[36] = Staphylococcus aureus, NRS1|VISA
[37] = Staphylococcus aureus, NRS19|VISA
[38] = Staphylococcus aureus, NRS37|VISA
[39] = human liver microsomes, with NADPH

MIC (S. aureus NRS107 (MRSA) [1]; [29]): 6.3 µg/mL (≈ 16.1 µM) | MIC (S. aureus NRS119 (MRSA) [2]; [30]): 6.3 µg/mL (≈ 16.1 µM) | MIC (S. aureus NRS194 (MRSA) [3]; [31]): 6.3 µg/mL (≈ 16.1 µM) | MIC (S. aureus USA300 (MRSA) [4]; [32]): 6.3 µg/mL (≈ 16.1 µM) | MIC (S. aureus USA 400 (MRSA) [5]; [33]): 6.3 µg/mL (≈ 16.1 µM) | MIC (S. aureus USA500 (MRSA) [6]; [34]): 6.3 µg/mL (≈ 16.1 µM) | MIC [7, 35]: 6.3 µg/mL (≈ 16.1 µM) | MIC (S. aureus NRS1 (VISA) [8]; [36]): 6.3 µg/mL (≈ 16.1 µM) | MIC (S. aureus NRS19 (VISA) [9]; [37]): 12.5 µg/mL (≈ 31.9 µM) | MIC (S. aureus NRS37 (VISA) [10]; [38]): 3.1 µg/mL (≈ 7.92 µM) | MIC (S. aureus VRS1 (VRSA) [11]; Staphylococcus aureus, VRSA): 3.1 µg/mL (≈ 7.92 µM) | MIC (S. aureus VRS4 (VRSA) [12]; Staphylococcus aureus, VRSA): 1.6 µg/mL (≈ 4.09 µM) | MIC (S. aureus VRS5 (VRSA) [13]; Staphylococcus aureus, VRSA): 6.3 µg/mL (≈ 16.1 µM)
Structure (SMILES): [H]/N=C(\N)NN=C(C)c1sc(-c2ccc(-c3ccc(C(C)=O)cc3)cc2)nc1C [22d, (E)-2-(1-(2-(4′-Acetyl-[1,1′-biphenyl]-4-yl)-4-methylthiazol-5-yl)ethylidene)hydrazinecarboximidamide]
MBC (S. aureus NRS107 (MRSA) [14]; [29]): 12.5 µg/mL (≈ 31.9 µM) | MBC (S. aureus NRS119 (MRSA) [15]; [30]): 12.5 µg/mL (≈ 31.9 µM) | MBC (S. aureus NRS194 (MRSA) [16]; [31]): 6.3 µg/mL (≈ 16.1 µM) | MBC (S. aureus USA300 (MRSA) [17]; [32]): 6.3 µg/mL (≈ 16.1 µM) | MBC (S. aureus USA 400 (MRSA) [18]; [33]): 6.3 µg/mL (≈ 16.1 µM) | MBC (S. aureus USA500 (MRSA) [19]; [34]): 6.3 µg/mL (≈ 16.1 µM) | MBC [20, 35]: 6.3 µg/mL (≈ 16.1 µM) | MBC (S. aureus NRS1 (VISA) [21]; [36]): 6.3 µg/mL (≈ 16.1 µM) | MBC (S. aureus NRS19 (VISA) [22]; [37]): 12.5 µg/mL (≈ 31.9 µM) | MBC (S. aureus NRS37 (VISA) [23]; [38]): 6.3 µg/mL (≈ 16.1 µM) | MBC (S. aureus VRS1 (VRSA) [24]; Staphylococcus aureus, VRSA): 3.1 µg/mL (≈ 7.92 µM) | MBC (S. aureus VRS4 (VRSA) [25]; Staphylococcus aureus, VRSA): 3.1 µg/mL (≈ 7.92 µM) | MBC (S. aureus VRS5 (VRSA) [26]; Staphylococcus aureus, VRSA): 6.3 µg/mL (≈ 16.1 µM) | toxicity to mammalian cells (MTS assay) [27]: not toxic; also recorded: improved toxicity profile

MIC (S. aureus NRS107 (MRSA) [1]; NRS107 (MRSA)): 1.4 µg/mL (≈ 3.96 µM) | MIC (S. aureus NRS119 (MRSA) [2]; NRS119 (MRSA)): 1.4 µg/mL (≈ 3.96 µM) | MIC (S. aureus NRS194 (MRSA) [3]; NRS194 (MRSA)): 1.4 µg/mL (≈ 3.96 µM) | MIC (S. aureus USA300 (MRSA) [4]; USA300 (MRSA)): 1.4 µg/mL (≈ 3.96 µM) | MIC (S. aureus USA 400 (MRSA) [5]; USA 400 (MRSA)): 1.4 µg/mL (≈ 3.96 µM) | MIC (S. aureus USA500 (MRSA) [6]; USA500 (MRSA)): 1.4 µg/mL (≈ 3.96 µM) | MIC [7]: 1.4 µg/mL (≈ 3.96 µM) | MIC (S. aureus NRS1 (VISA) [8]; NRS1 (VISA)): 0.7 µg/mL (≈ 1.98 µM) | MIC (S. aureus NRS19 (VISA) [9]; NRS19 (VISA)): 1.4 µg/mL (≈ 3.96 µM) | MIC (S. aureus NRS37 (VISA) [10]; NRS37 (VISA)): 1.4 µg/mL (≈ 3.96 µM) | MIC (S. aureus VRS1 (VRSA) [11]; VRS1 (VRSA)): 1.4 µg/mL (≈ 3.96 µM) | MIC (S. aureus VRS4 (VRSA) [12]; VRS4 (VRSA)): 1.4 µg/mL (≈ 3.96 µM) | MIC (S. aureus VRS5 (VRSA) [13]; VRS5 (VRSA)): 2.8 µg/mL (≈ 7.92 µM) | NADPH-dependent CLint [28, 39]: 3.7 µL/min/mg | NADPH-dependent T1/2 [28, 39]: >4 h | NADPH-free T1/2 ([28]; human liver microsomes, without NADPH): >4 h | half-life ([28]; pooled human liver microsomes): exceeds 4 hours
Structure (SMILES): [H]/N=C(/N)NN=C(C)c1sc(-c2ccc(C#CCCCC)cc2)nc1C [compound 5, (Z)-2-(1-(2-(4-(Hex-1-yn-1-yl)phenyl)-4-methylthiazol-5-yl)ethylidene) hydrazinecarboximidamide]
MBC (S. aureus NRS107 (MRSA) [14]; NRS107 (MRSA)): 1.4 µg/mL (≈ 3.96 µM) | MBC (S. aureus NRS119 (MRSA) [15]; NRS119 (MRSA)): 1.4 µg/mL (≈ 3.96 µM) | MBC (S. aureus NRS194 (MRSA) [16]; NRS194 (MRSA)): 1.4 µg/mL (≈ 3.96 µM) | MBC (S. aureus USA300 (MRSA) [17]; USA300 (MRSA)): 1.4 µg/mL (≈ 3.96 µM) | MBC (S. aureus USA 400 (MRSA) [18]; USA 400 (MRSA)): 1.4 µg/mL (≈ 3.96 µM) | MBC (S. aureus USA500 (MRSA) [19]; USA500 (MRSA)): 1.4 µg/mL (≈ 3.96 µM) | MBC ([20]; ATCC 43300 (MRSA)): 1.4 µg/mL (≈ 3.96 µM) | MBC (S. aureus NRS1 (VISA) [21]; NRS1 (VISA)): 0.7 µg/mL (≈ 1.98 µM) | MBC (S. aureus NRS19 (VISA) [22]; NRS19 (VISA)): 1.4 µg/mL (≈ 3.96 µM) | MBC (S. aureus NRS37 (VISA) [23]; NRS37 (VISA)): 1.4 µg/mL (≈ 3.96 µM) | MBC (S. aureus VRS1 (VRSA) [24]; VRS1 (VRSA)): 1.4 µg/mL (≈ 3.96 µM) | MBC (S. aureus VRS4 (VRSA) [25]; VRS4 (VRSA)): 2.8 µg/mL (≈ 7.92 µM) | MBC (S. aureus VRS5 (VRSA) [26]; VRS5 (VRSA)): 2.8 µg/mL (≈ 7.92 µM) | time to completely eradicate MRSA growth (MRSA USA300): ≤ 4 h

MIC [7, 35]: 12.6 µg/mL (≈ 31.9 µM)
Structure (SMILES): [H]/N=C(\N)NN=C(C)c1sc(-c2ccc(C#CCCCCCCC)cc2)nc1C [compound 7, (E)-2-(1-(4-Methyl-2-[4-(non-1-yn-1-yl)phenyl]thiazol-5-yl)ethylidene)hydrazinecarboximidamide]

MIC [7, 35]: > 35.1 µg/mL
Structure (SMILES): CCCCc1ccc(-c2nc(C)c(C(N)=O)s2)cc1 [compound 9, 2-(4-Butylphenyl)-4-methylthiazole-5-carboxamide]
